Screening data: PubChem BioAssay, Sanford-Burnham Center for Chemical Genomics
APOBEC3G inh – APOBEC3G DNA deaminase inhibitors, primary screen, biochemical, fluorescence, single-stranded DNA substrate, uHTS; DNA dC->dU-editing enzyme APOBEC-3G (Homo sapiens), Q9HC16; recombinant A3G, ssDNA deamination FAM/TAMRA fluorescence; inhibition, % at 20 µM; 0.28% of 330,000 active;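 active = inhibition of at least 40% at 20 µM, with no more than 30% in the related APOBEC3A deaminase screen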;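 also: plate controls were DMSO wells with A3G for no effect and wells lacking A3G enzyme for full effect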
Target sequence (Q9HC16 whole entry, looked up): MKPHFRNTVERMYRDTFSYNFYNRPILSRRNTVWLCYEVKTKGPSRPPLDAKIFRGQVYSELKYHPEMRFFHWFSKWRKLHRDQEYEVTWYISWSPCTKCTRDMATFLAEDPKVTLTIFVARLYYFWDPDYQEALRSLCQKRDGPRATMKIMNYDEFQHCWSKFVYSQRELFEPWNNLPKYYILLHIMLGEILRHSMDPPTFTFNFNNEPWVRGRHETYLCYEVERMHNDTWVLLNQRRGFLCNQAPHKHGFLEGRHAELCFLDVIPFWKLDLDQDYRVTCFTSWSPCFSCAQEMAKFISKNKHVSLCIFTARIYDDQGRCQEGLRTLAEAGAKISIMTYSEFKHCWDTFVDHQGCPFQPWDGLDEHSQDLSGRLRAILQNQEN
HKDC1 inhibitor – HKDC1 hexokinase inhibitors, primary screen, biochemical, fluorescence, uHTS. Q2TB90. recombinant HKDC1, G6PDH/diaphorase resazurin coupled fluorescence. inhibition, % at 20 µM. 0.16% of 340,000 active. AID 493160, 2011;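 active = inhibition above about 35% when tested at 20 µM, limit read from the data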;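 also: plate controls were DMSO wells with enzyme for no effect and DMSO wells lacking enzyme for full effect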
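test system = in-house recombinant HK5 (HKDC1) enzyme | amount = HKDC1 at 5 µg/mL | control set = DMSO-enzyme wells negative, buffer-substituted wells positive | compound = one dose of 20 µM, 1% DMSO | schedule = reaction time 90 min, room temperature, protected from light | technique = resorufin fluorescence at 613 nm | reagent = glucose with 1 mM ATP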
APOBEC3A inh – APOBEC3A ssDNA deaminase inhibitors, primary screen, selectivity assay for APOBEC3G inhibitor project, biochemical, FAM/TAMRA oligo cleavage fluorescence; recombinant A3A, FAM/TAMRA ssDNA deamination fluorescence; inhibition, % at 20 µM; 0.41% of 330,000 active;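 active = at least 40% inhibition at 20 µM here, with at most 30% in a related deaminase screen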;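 also: plate controls were A3A with DMSO for no effect and wells lacking A3A enzyme for full effect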
Target sequence (P31941 whole entry, looked up): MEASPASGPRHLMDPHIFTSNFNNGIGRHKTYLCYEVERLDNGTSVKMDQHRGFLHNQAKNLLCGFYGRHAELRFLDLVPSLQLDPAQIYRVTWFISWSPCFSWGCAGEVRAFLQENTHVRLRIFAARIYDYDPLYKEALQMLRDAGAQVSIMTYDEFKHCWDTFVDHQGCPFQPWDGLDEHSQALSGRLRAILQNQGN
hiPSC survival – enhancers of single-cell hiPSC survival, primary screen, ATPlite luminescence | 100% = ROCK inhibitor wells, 0% = DMSO | survival enhancement, % at 20 µM | 0.044% of 360,000 active | AID 602274, 2012; in the data active = survival enhancement above about 18%;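 also: cells exposed to compounds for 16 hours before the ATP read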
PfG6PD inh – PfG6PD enzyme inhibitors, primary screen, biochemical, fluorescence intensity, uHTS | inhibition, % at 20 µM | glucose-6-phosphate dehydrogenase-6-phosphogluconolactonase (Plasmodium falciparum 3D7) | PfGluPho enzyme, NADPH resazurin-diaphorase fluorescence | 0.78% of 350,000 active | AID 504690, 2011;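 active = inhibition reaching at least a set limit at 20 µM in the primary screen, cut at about 59% in these data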;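 also: 0% = DMSO wells with substrate and 100% = DMSO wells lacking glucose-6-phosphate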
A3A conf – APOBEC3A deaminase inhibitors, retest, confirmation, selectivity assay for APOBEC3G inhibitor project, biochemical, single concentration, fluorescence readout; recombinant A3A, ssDNA deaminase UDG fluorescence assay; inhibition, % at 20 µM; shares compounds with APOBEC3A inh; 63% of 1,400 active;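 active = inhibition reaching a set limit, 80% of the first screen's cutoff, at 20 µM in any replicate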;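 also: plate controls were DMSO wells with A3A for no effect and wells lacking A3A enzyme for full effect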
UDG A3A counter – E. coli UDG inhibitors, confirmation, counter-screen for APOBEC3A inhibitor project, biochemical, single concentration, fluorescence, FAM/TAMRA oligo | inhibition, % at 20 µM | shares compounds with APOBEC3A inh | UDG counterscreen, FAM/TAMRA uracil oligo fluorescence | 1,000 tested, under 10 active | AID 504714, 2011; call rule not given here
Numbers without * were called inactive; . = no result given. Most compounds without a hit are left out; they make up all but 1.4% or so of the library.

SMILES	APOBEC3G inh	HKDC1 inhibitor	APOBEC3A inh	hiPSC survival	PfG6PD inh	A3A conf	UDG A3A counter
COC1OC2COC(c3ccccc3)OC2C(O)C1NC(C)=O (stereo not drawn)	.	-7	.	-1	-11	.	.
NC(=O)c1ccc(NC(=O)COC(=O)c2cc3c(s2)CCC3)cc1	15	0	55*	-1	-9	43*	-3
OC[C@@H]1CN(Cc2ccc3c(c2)OCO3)C[C@H](n2cnc3c(NC4CCCC4)ncnc32)O1	.	.	.	2	.	.	.
COc1ccc(C(=O)N=c2sc3c(C)ccc(OC)c3n2C)cc1OC	1	1	3	-1	22	.	.
CC(=O)Nc1ccc(NC(=O)C2CC(=O)N(Cc3ccco3)C2)cc1 (stereo not drawn)	-1	-3	47*	0	3	22	3
CC[n+]1c(C)cc(C)n1-c1ccccc1	14	-1	93*	-1	-21	75*	3
CCN(CC)CCCN=C1N[C@@H](c2cccc(F)c2)C(C(=O)OC)=C(C)N1Cc1ccccc1	15	-5	46*	-3	1	82*	0
CCCCc1c(C)nc2ccc(OC)cc2c1SCCC(=O)O	6	1	42*	-1	42	27	.
CSC1=NSC2=NC(=O)/C(=C/c3coc4ccc(O)cc4c3=O)C(=N)N12	23	14	45*	2	5	36*	-7
COc1cc(CNCc2ccc(Br)cc2)cc(OC)c1	-2	4	-3	0	-12	.	.
O=C(Nc1ccc2[nH]c(=O)[nH]c2c1)c1c(F)c(F)c(F)c(F)c1F	-1	-15	1	0	7	.	.
COc1cc(C2Nc3ccc4ncccc4c3C3=C2C(=O)CC(C)(C)C3)cc(OC)c1O (stereo not drawn)	-5	4	2	0	35	.	.
Cc1ccc(S(=O)(=O)N2CCN(C(=O)COC(=O)CCOc3ccccc3C)CC2)c(C)c1	15	2	47*	0	4	62*	-1
COc1ccc([N+](=O)[O-])cc1CSc1ccccn1	7	1	52*	-1	-11	46*	2
CCCOc1ccc(C(=O)Nc2ccccc2[N+](=O)[O-])cc1	-2	6	76*	-2	10	-8	-3
CS(=O)(=O)Nc1cccc(-c2cnc3ccccc3n2)c1	-10	0	-3	0	26	.	.
Cc1ccc(C)c(NC(=O)CSc2ncnc3nc[nH]c23)c1	5	-7	47*	-2	-9	31*	-3
CCOc1ccc(S(=O)(=O)N(CC(=O)N/N=C/c2ccc(-c3ccc([N+](=O)[O-])cc3)o2)c2ccccc2)cc1	23	22	66*	3	22	37*	5
Cc1cc(C)nc(SCc2nnc(SCC(=O)Nc3ccc(Cl)c(C(F)(F)F)c3)o2)n1	-2	8	70*	1	45	-3	19
COc1ccc(CCCC(=O)NC2CCCCC2C)c(C)c1 (stereo not drawn)	29	-9	71*	0	4	71*	3
CC12CCC(=O)N1C(C(=O)NCc1ccccc1F)CS2 (stereo not drawn)	-7	-2	2	0	-1	.	.
COc1ccc2nc(Nc3ccc4c(c3)OCO4)sc2c1	5	-2	6	0	11	.	.
O=C(NCC1COc2ccccc2O1)c1cc(S(=O)(=O)N2CCOCC2)c(Cl)cc1Cl (stereo not drawn)	4	2	42*	1	-15	1	.
COc1ccc(/C=N/NC(=O)c2c(C)nnn2-c2nonc2N)cc1OC	6	-7	3	0	-1	.	.
CC(=O)c1c(C)[nH]c(C2=NNC(=NC(C)(C)C)SC2)c1C	-9	-15	-5	0	8	.	.
SMILES	APOBEC3G inh	HKDC1 inhibitor	APOBEC3A inh	hiPSC survival	PfG6PD inh	A3A conf	UDG A3A counter
C#CCn1cc(/C=N/NC(=O)COc2cccc3cccnc23)c2ccccc21	12	4	65*	-1	7	47*	-2
CC(=O)c1c(C)[nH]c(C(=O)Nc2ccc(Cl)c(S(=O)(=O)N(C)C)c2)c1C	-2	18	-2	3	1	.	.
FC(F)(F)c1cc(-c2cccs2)nc2cc(-c3ccccc3)nn12	-7	-14	0	5	-2	.	.
CC(C)(C)c1cc(C(=O)NNC(=O)Nc2ccccc2)n(Cc2ccccc2)n1	-4	-3	61*	0	16	1	2
Cc1cccc(C(=O)Nc2ccc(S(=O)(=O)N3CCOCC3)cc2C)c1	13	-2	43*	0	-6	52*	-1
CC(C)Nc1nc(NC(C)C)nc(N(C)n2cnnc2)n1	5	-7	41*	0	13	1	.
CN(Cc1ccccc1)C(=O)c1ccccc1-c1ccccc1	-9	-1	-1	0	-19	.	.
C/C(=N\NC(=O)C12CCC(C)(C(=O)O1)C2(C)C)c1ccccc1O (stereo not drawn)	0	-16	0	0	-44	.	.
Cc1ccccc1NC(=O)C1c2cccc[n+]2CC(=O)N1c1c(C)cccc1C (stereo not drawn)	17	6	40*	11	19	18	.
CC1(C(=O)NS(=O)(=O)c2ccccc2C(F)(F)F)CCN1C(=O)CCc1ccccc1 (stereo not drawn)	.	.	.	-1	.	.	.
COc1ccc(OC)c(Nc2nc(-c3cccs3)cs2)c1	-9	-6	-4	-2	31	.	.
COc1ccc(S(=O)(=O)N2CCCCCC2)cc1C(=O)N(C)CC(=O)Nc1ccccc1C(F)(F)F	-6	5	0	1	0	.	.
Cc1cccc(C(O)c2ncc(-c3ccccc3)[nH]2)c1C (stereo not drawn)	.	.	.	1	.	.	.
C/C=C/c1cccc(-c2nc(C(=O)N3CCCCC3)cc3c2[C@H](CCO)N(C(=O)NC(C)C)C3)c1	.	.	.	-1	.	.	.
Cc1cccc(NC(=O)CSc2nnc(CSc3nc(C)cc(C)n3)o2)c1	-3	-4	-2	-2	8	.	.
